What was measured:
[1] = Cytotoxicity against human HEL 299 cells assessed as inhibition of cell growth incubated for 72 hrs by CellTiter96 Aqueous One Solution cell proliferation assay; format: toxicity, cell-based
Huh-7 = assay: Cytotoxicity against human Huh-7 cells assessed as inhibition of cell growth incubated for 72 hrs by CellTiter96 Aqueous One Solution cell proliferation assay; format: functional
[2] = Cytotoxicity against dog MDCK cells assessed as inhibition of cell growth incubated for 72 hrs by CellTiter96 Aqueous One Solution cell proliferation assay; format: toxicity, cell-based, Canis lupus familiaris
Human coronavirus 229E = assay: Antiviral activity against HCoV-229E infected in human HEL 299 cells assessed as inhibition of virus-induced cytopathogenic effect incubated for 3 to 7 days by MTS assay; format: functional, organism-based
Human coronavirus OC43 = assay: Antiviral activity against HCoV-OC43 infected in human HEL 299 cells assessed as inhibition of virus-induced cytopathogenic effect incubated for 3 to 7 days by MTS assay; format: functional, organism-based; conditions: Betacoronavirus 1, HEL 299
[3] = Antiviral activity against HCoV-NL63 infected in human Huh-7 cells assessed as inhibition of virus-induced cytopathogenic effect incubated for 3 to 7 days by MTS assay; format: functional, cell-based; conditions: Human coronavirus NL63, Huh-7
Influenza A virus [4] = assay: Antiviral activity against influenza virus H1N1 infected in dog MDCK cells assessed as inhibition of virus-induced cytopathogenic effect incubated for 3 to 7 days by MTS assay; format: functional, organism-based
Influenza A virus [5] = assay: Antiviral activity against influenza virus H3N2 infected in dog MDCK cells assessed as inhibition of virus-induced cytopathogenic effect incubated for 3 to 7 days by MTS assay; format: functional, organism-based
Influenza B virus = assay: Antiviral activity against influenza B virus infected in dog MDCK cells assessed as inhibition of virus-induced cytopathogenic effect incubated for 3 to 7 days by MTS assay; format: functional, organism-based
[6] = system: Respiratory syncytial virus; assay: Antiviral activity against RSV infected in human HEL 299 cells assessed as inhibition of virus-induced cytopathogenic effect incubated for 3 to 7 days by MTS assay; format: functional, organism-based
Human alphaherpesvirus 1 = assay: Antiviral activity against HSV-1 KOS infected in human HEL 299 cells assessed as inhibition of virus-induced cytopathogenic effect incubated for 3 to 7 days by MTS assay; format: functional, organism-based; conditions: Human alphaherpesvirus 1, KOS
Yellow fever virus = assay: Antiviral activity against Yellow fever virus 17D infected in human Huh-7 cells assessed as inhibition of virus-induced cytopathogenic effect incubated for 3 to 7 days by MTS assay; format: functional, organism-based
Zika virus = assay: Antiviral activity against Zika virus Mr776 infected in human Huh-7 cells assessed as inhibition of virus-induced cytopathogenic effect incubated for 3 to 7 days by MTS assay; format: functional, organism-based; conditions: Mr776, Huh-7
Sindbis virus = assay: Antiviral activity against Sindbis virus infected in human Huh-7 cells assessed as inhibition of virus-induced cytopathogenic effect incubated for 3 to 7 days by MTS assay; format: functional, organism-based
[7] = Antioxidant activity assessed as ABTS radical scavenging activity incubated for 5 mins by absorbance based microplate reader analysis; format: functional
Method in brief: (§1)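 Pure compounds tested in three colorimetric antioxidant assays, each run alongside the reference BHT. […] ABTS: direct reaction with ABTS•+ radical cation, reported as IC50. DPPH: scavenging of the stable DPPH radical by proton or electron donation, reported as IC50. FRAP: reducing power, expressed as mmolFe2+/mmolC.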

[8] = Antioxidant activity assessed as DPPH radical scavenging activity incubated for 5 mins by absorbance based microplate reader analysis; format: functional; method in brief: as §1
[9] = Antioxidant activity assessed as reduction of Fe3+ complex to Fe2+ analogue by measuring mmolFe2+/mmolc by FRAP assay; format: functional; method in brief: as §1
LN-229 = assay: Antiproliferative activity against human LN-229 cells assessed as inhibition of cell growth incubated for 72 hrs by CellTiter96 Aqueous One Solution cell proliferation assay; format: functional, cell-based; conditions: LN-229, 72 h
CAPAN-1 = assay: Antiproliferative activity against human CAPAN-1 cells assessed as inhibition of cell growth incubated for 72 hrs by CellTiter96 Aqueous One Solution cell proliferation assay; format: functional, cell-based; conditions: CAPAN-1, 72 h
NCI-H460 = assay: Antiproliferative activity against human NCI-H460 cells assessed as inhibition of cell growth incubated for 72 hrs by CellTiter96 Aqueous One Solution cell proliferation assay; format: functional, cell-based; conditions: NCI-H460, 72 h
[10] = Antiproliferative activity against human DND41 cells assessed as inhibition of cell growth incubated for 72 hrs by CellTiter96 Aqueous One Solution cell proliferation assay; format: functional, cell-based; conditions: DND41, 72 h
HL-60 = assay: Antiproliferative activity against human HL-60 cells assessed as inhibition of cell growth incubated for 72 hrs by CellTiter96 Aqueous One Solution cell proliferation assay; format: functional, cell-based; conditions: HL-60, 72 h
K562 = assay: Antiproliferative activity against human K562 cells assessed as inhibition of cell growth incubated for 72 hrs by CellTiter96 Aqueous One Solution cell proliferation assay; format: functional, cell-based; conditions: K562, 72 h
Z-138 = assay: Antiproliferative activity against human Z138 cells assessed as inhibition of cell growth incubated for 72 hrs by CellTiter96 Aqueous One Solution cell proliferation assay; format: functional, cell-based; conditions: Z-138, 72 h
CCRF-CEM = assay: Antiproliferative activity against human CEM cells assessed as inhibition of cell growth; format: functional, cell-based

| SMILES | CC50 at 72 h [1] [µM] | CC50 (Huh-7) [µM] | CC50 at 72 h [2] [µM] | EC50 (Human coronavirus 229E) [µM] | EC50 (Human coronavirus OC43) [µM] | EC50 [3] [µM] | EC50 (Influenza A virus [4]) [µM] | EC50 (Influenza A virus [5]) [µM] | EC50 (Influenza B virus) [µM] | EC50 [6] [µM] | EC50 (Human alphaherpesvirus 1) [µM] | EC50 (Yellow fever virus) [µM] | EC50 (Zika virus) [µM] | EC50 (Sindbis virus) [µM] | IC50 [7] [µM] | Activity [9] [mmol/mmol] | IC50 (LN-229) [µM] | IC50 (CAPAN-1) [µM] | IC50 (NCI-H460) [µM] | IC50 [10] [µM] | further results |
| --- | --- | --- | --- | --- | --- | --- | --- | --- | --- | --- | --- | --- | --- | --- | --- | --- | --- | --- | --- | --- | --- |
| O=c1oc2ccccc2c(Cl)c1-c1nc2cc(C3=NCCCN3)ccc2[nH]1 | 87.4 | 61.7 | 81.7 | > 100 | > 100 | > 100 | > 100 | > 100 | > 100 | > 100 | > 100 | > 100 | > 100 | > 100 | 290 | 38.3 | > 100 | 69.2 | > 100 | 19.1 | IC50 [8]: 70 µM; IC50 (HL-60): 53.5 µM; IC50 (K562): > 100 µM; IC50 (Z-138): 44.5 µM |
| O=c1oc2ccccc2c(Cl)c1-c1nc2cc(C3=NCCN3)ccc2[nH]1 | 99.5 | 85 | 92.1 | > 100 | > 100 | > 100 | > 100 | > 100 | > 100 | > 100 | > 100 | > 100 | > 100 | > 100 | 370 | 35.1 | > 100 | 99.3 | > 100 | 36.5 | IC50 [8]: 440 µM; IC50 (HL-60): 55.7 µM; IC50 (K562): > 100 µM; IC50 (Z-138): 50.5 µM |
| CC(=O)N[C@H]1[C@H]([C@H](O)[C@H](O)CO)OC(C(=O)O)=C[C@@H]1NC(=N)N [ZANAMIVIR] |  |  | > 100 |  |  |  | 0.1 | 16.8 | 0.05 |  |  |  |  |  |  |  |  |  |  |  |  |
| Cc1ccc2oc(=O)c(-c3nc4cc(C5=NCCN5)ccc4[nH]3)c(Cl)c2c1 | 77 | < 0.8 | 10 | > 100 | > 100 | > 100 | > 100 | > 100 | > 100 | > 100 | > 100 | > 100 | > 100 | > 100 | 350 | 47.1 | 9.1 | 10.2 | 31.7 | 5.8 | IC50 [8]: 190 µM; IC50 (HL-60): 21.5 µM; IC50 (K562): 9.9 µM; IC50 (Z-138): 6.4 µM |
| CCN(CC)c1ccc2cc(-c3nc4ccccc4[nH]3)c(=N)oc2c1 |  |  |  |  |  |  |  |  |  |  |  |  |  |  |  |  |  |  |  |  | IC50 (CCRF-CEM): 0.059 µM |
| CC(N)C12CC3CC(CC(C3)C1)C2 (centres undefined) [RIMANTADINE] |  |  | > 100 |  |  |  | 5 | 0.05 | > 100 |  |  |  |  |  |  |  |  |  |  |  |  |
| Cc1ccc2oc(=O)c(-c3nc4cc(C5=NCCCN5)ccc4[nH]3)c(Cl)c2c1 | > 100 | 78.7 | 77.1 | > 100 | 74.2 | > 100 | > 100 | > 100 | > 100 | 64.1 | > 100 | > 100 | > 100 | > 100 | 460 | 47.8 | > 100 | 71.9 | > 100 | 16.9 | IC50 [8]: 520 µM; IC50 (HL-60): 64.2 µM; IC50 (K562): > 100 µM; IC50 (Z-138): 48.1 µM |
| CCN(CC)c1ccc2cc(-c3nc4cccnc4s3)c(=N)oc2c1 |  |  |  |  |  |  |  |  |  |  |  |  |  |  |  |  |  |  |  |  | IC50 (CCRF-CEM): 0.17 µM |
| CCN(CC)c1ccc2cc(-c3nc4ccc(C5=NCCN5)cc4s3)c(=O)oc2c1 | > 100 | 54.2 | 64.2 | > 100 | 69.7 | > 100 | > 100 | > 100 | > 100 | > 100 | 47.9 | > 100 | > 100 | > 100 | 2190 | 2.84 | > 100 | 80.6 | > 100 | 10.2 | IC50 (HL-60): > 100 µM; IC50 (K562): 65.5 µM; IC50 (Z-138): 11.3 µM |

Reference: ChEMBL document CHEMBL5257157, “Biological evaluation of novel amidino substituted coumarin-benzazole hybrids as promising therapeutic agents” (RSC Med Chem, 2023)
